Insulin prom act = activators of insulin promoter-driven GFP, primary screen, imaging, TRM-6 cells (human fetal islet line), eGFP reporter, cell count; 0.81% of 130,000 active; plate-scaled: unstimulated 0, stimulated control 100; activation, % at 2 µM; AID 1296, 2008;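 active = activation at 2 µM above a set limit, confirmed on inspection of the cell images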;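 also: share of cells whose green reporter signal exceeds an intensity cutoff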
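Assay system: TRM-6 human fetal islet cells, insulin promoter–eGFP reporter; Also added: 0.75 µM tamoxifen as reporter inducer; Schedule: 15 h tamoxifen pre-treatment, 48 h compound treatment at 37 °C; Signal: fixed-cell fluorescence microscopy, eGFP plus Hoechst; Read-out: percent activation from GFP-positive cell fraction; Control set: stimulated and unstimulated wells.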
* hit, by the source's call. The full list was thinned out, with hits kept by preference.

SMILES	Insulin prom act
S=C(Nc1ccc2cn[nH]c2c1)Nc1ccccc1Cl	-64
CCC/C(=N\NC(=O)c1cccc(C)c1)c1ccccc1	0
CC1(C)NC(=O)N(c2ccccc2Cl)C1(C)NO (configuration not stated)	-7
O=C(CCn1c(=S)[nH]c2ccccc2c1=O)NCCc1ccc(Cl)cc1	-4
Cc1cccc(OCC(O)CNC(=O)c2ccccc2C(=O)O)c1 (configuration not stated)	-7
CN1/C(=C\C(=O)C(F)F)C(C)(C)c2ccccc21	5
OC(c1ccccc1)(c1ccc(F)cc1)C(c1ccccc1)N1CCOCC1 (configuration not stated)	-3
COc1cc(C(=O)Oc2cc(C)cc(C)c2)cc(OC)c1OC	607*
CCCNC(=O)c1cnc(Sc2ncc(C(F)(F)F)cc2Cl)n1C	9
Cc1c(O)c(=O)ccn1Cc1ccccc1	257*
CN(C)S(=O)(=O)c1ccc(Cl)c(NC(=O)c2ccncc2)c1	0
O=S(=O)(Nc1ncn[nH]1)c1ccc(Cl)cc1	0
CCOC(=O)c1ccc(N2CC(O)=C(c3nc4ccccc4c(=O)[nH]3)C2=N)cc1	36
CCOC(=O)C1CCN(C(=O)/C=C/c2cccs2)CC1	-6
CN(C)CCCNC(=O)C(=O)NCC1CCCO1 (configuration not stated)	294*
CCCC(=O)Nc1ccc(N2CCN(C(=O)c3ccccc3C)CC2)cc1	444*
Cn1c(N)c(S(=O)(=O)N2CCN(c3ccccc3)CC2)c(=O)n(C)c1=O	0
NC(=O)N/N=C/c1cc(Br)ccc1OC(=O)c1ccccc1	10
CC(=O)Nc1ccc(NC(=O)C(C)O/N=C/c2cccc([N+](=O)[O-])c2)cc1 (configuration not stated)	-8
O=C(CCCn1cnc([N+](=O)[O-])n1)Nc1cccc(O)c1	0
CCOC(=O)N1CCN(C(=O)C2CCCN(S(=O)(=O)c3ccc(C)cc3)C2)CC1 (configuration not stated)	0
COc1ccc(/C=C/c2ccc(=O)n(Cc3ccccc3)n2)cc1	8
COc1ccc(C)cc1NC(=O)C(NC(=O)c1cc(OC)c(OC)c(OC)c1)C(C)C (configuration not stated)	433*
CCOC(=O)C(NC(=O)Nc1ncccn1)(Oc1ccccc1)C(F)(F)F (configuration not stated)	190*
COc1ccc(F)cc1S(=O)(=O)N1CCCN(S(=O)(=O)c2cc(F)ccc2OC)CC1	-75
SMILES	Insulin prom act
CCCCP(=O)(CCCC)Cc1ccccc1O	610*
O=C1c2cccnc2C(=O)N1Cc1ccccc1	-12
Cc1ccc(Cn2nc(C)c(NC(=O)C3(C)CC3(Br)Br)c2C)cc1 (configuration not stated)	0
COc1ccc(N(CC(=O)O)S(C)(=O)=O)cc1OC	189
N#Cc1cccc(NC(=O)CSc2ccc3c4c(cccc24)C(=O)c2ccccc2-3)c1	233*
O=C(c1ccc(Cl)c(S(=O)(=O)N2CCCCCC2)c1)N1CCN(c2ccccc2O)CC1	0
O=C(NCCCN1CCCC1=O)C1CCN(S(=O)(=O)N2CCOCC2)CC1	131
CCc1nc2sc3c(c2c(=O)o1)CCCC3	-7
COc1ccc(OCc2nnc(SCC(N)=O)n2-c2ccccc2OC)cc1	160*
CCN(CC)c1ccc2c(C)c(-c3ccc(N)cc3)c(=O)oc2c1	-2
CCN(CC)C(=O)c1ccc(C)c(Br)c1	356
Cc1cccc(N2CCN(c3nc4ccc(Cl)cc4n4cnnc34)CC2)c1C	-2
Cc1ccc(C2(c3noc(CN4CCC(c5ccncc5)CC4)n3)CCCC2)cc1	0
CCNS(=O)(=O)c1ccc(CCC(=O)NCc2ccccc2)cc1	-7
O=C(NCc1cccnc1)c1noc2c1CCCC2	3
CCCc1cc(=O)oc2cc(OCC(=O)Nc3cc(C)on3)ccc12	7
CCCC(C)c1nnc(NC(=O)c2cc(C(=O)OC)cc([N+](=O)[O-])c2)s1 (configuration not stated)	-7
COc1cccc(N2CCN(C3CC(=O)N(c4ccc(F)c(Cl)c4)C3=O)CC2)c1 (configuration not stated)	-10
CCOC(=O)CSc1ncc(-c2ccc([N+](=O)[O-])cc2)[nH]1	-3
COC(=O)c1sc(NC(=O)C2CCCO2)c(C(=O)OC)c1C (configuration not stated)	428*
Cc1ccc(CC2S/C(=N/c3ccccn3)NC2=O)cc1 (configuration not stated)	0
CCN(C(=S)NC(=O)c1ccccc1Br)C1CCCCC1	-8
CC(=O)n1c(Cl)c(NC(=O)CCl)c2ccccc21	4
COCC(C)NC(=O)NC1(C(F)(F)F)Oc2ccc(Cl)cc2O1 (configuration not stated)	-71
Nc1nc(SCC(=O)Nc2ccc(Br)cc2F)n[nH]1	-75
SMILES	Insulin prom act
CCOc1ccc(OCCCCOc2ccccc2C(C)=O)cc1	-3
COC(=O)c1ccc2c(=O)n(CC3CCCO3)c(SCC(=O)NCCc3ccc(S(N)(=O)=O)cc3)nc2c1 (configuration not stated)	7
CC(CN(C)Cc1nc(Cc2cccc(C(F)(F)F)c2)no1)CN1CCCC1 (configuration not stated)	138
O=C(CSc1nc2ccccc2s1)N/N=C/c1ccc(C(=O)O)cc1	161*
CCCCC(=O)N(CCOC)c1nnc(-c2ccc(OC)cc2)s1	3
Clc1ccc(-c2nnc(COc3ncnc4sccc34)o2)cc1	-7
CC(=O)c1cccc(N(CC(=O)Nc2ccc(F)cc2)S(C)(=O)=O)c1	3
O=C(c1cc(-c2cccs2)nc2ccccc12)N1CCN(c2ccccc2O)CC1	0
N=c1oc2c3c4c(cc2cc1C(=O)Nc1ccccc1)CCCN4CCC3	900*
CCNc1nc(NCC)n2c(SCC(=O)Nc3ccc(C(F)(F)F)cc3[N+](=O)[O-])nnc2n1	6
N#Cc1ccsc1NC(=O)CN1CCN(S(=O)(=O)c2ccccc2C(F)(F)F)CC1	3
Cc1ccc(C2=NNC(=O)C(P(=O)(c3ccccc3)c3ccccc3)C2)cc1 (configuration not stated)	-7
N#C/C(=C\c1ccc(N2CCCCC2)o1)C(=O)Nc1cccc(Br)c1	186
Cc1ccc2nc(N/C(N)=N/S(=O)(=O)c3ccc([N+](=O)[O-])cc3)nc(C)c2c1	-4
COc1cc(-c2nc(Cc3c(F)cccc3Cl)no2)cc(OC)c1OC	-70
N#CCCn1cc(C(=O)Nc2ccccc2Br)c(-c2cccs2)n1	457*
CCc1ccc(N(C(=O)c2ccco2)C(C(=O)NC2CCCC2)c2ccco2)cc1 (configuration not stated)	3
CCOc1cnn(Cc2ccccc2)c(=O)c1SCc1ccccc1	-3
O=C(Nc1ccc(Cl)cc1)OCCn1nnnc1C(c1ccccc1Cl)N1CCOCC1 (configuration not stated)	3
CCSc1n[nH]c(=S)s1	7
C=C(Cl)COc1ccc2c(CCC)cc(=O)oc2c1	293
COc1ccc(-c2nc(O)c3cnccn23)cc1	0
O=C(NCCCn1ccnc1)c1cccc(S(=O)(=O)Nc2ccccc2F)c1	-9
Cc1ccc(-c2csc(NC(=O)CCNC(=O)c3ccccc3Cl)n2)cc1	-3
Cc1cccc(NC(=S)N(Cc2cccs2)Cc2cc3cc(C)ccc3[nH]c2=O)c1	-8

Source: PubChem BioAssay
